# Measurements taken from ChEMBL document CHEMBL4354843, “Structure-Based Design of a Potent and Selective Covalent Inhibitor for SRC Kinase That Targets a P-Loop Cysteine” (J Med Chem, 2020).
# Columns and labels:
# [1] = test system: Tyrosine-protein kinase ABL1 (Homo sapiens), P00519 [M351T]; experiment: Binding affinity to human phosphorylated ABL1 M351T mutant (S229 to K512 residues) expressed in mammalian expression system assessed as residual binding level at 1 uM by Kinomescan method relative to control
# Procedure, shortened: (§1)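 Active-site-directed KinomeScan competition binding panel covering 468 kinases, compound tested at 1 μM. Each readout is the kinase signal remaining with compound, expressed as a percentage of the DMSO control. […]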
# [2] = biological target: Mitotic checkpoint serine/threonine-protein kinase BUB1 (Homo sapiens) (UniProt O43683); experiment: Binding affinity to wild-type human partial length BUB1 (Q724 to K1085 residues) expressed in mammalian expression system assessed as residual binding level at 1 uM by Kinomescan method relative to control
# Procedure, shortened: (§2)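 KinomeScan, an active site-directed competition binding panel of 468 kinases. The test compound was at 1 μM. The readout is remaining kinase binding as a percentage of the DMSO control. Scores above 35% were treated as weak binding and not listed.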
# [3] = biological target: Calcium/calmodulin-dependent protein kinase type II subunit gamma (Homo sapiens) (UniProt Q13555); experiment: Binding affinity to wild-type human partial length CAMK2G (R9 to A303 residues) expressed in bacterial expression system assessed as residual binding level at 1 uM by Kinomescan method relative to control
# Sequence of Calcium/calmodulin-dependent protein kinase type II subunit gamma (Homo sapiens) (Q13555 whole entry, the tested form may be a part): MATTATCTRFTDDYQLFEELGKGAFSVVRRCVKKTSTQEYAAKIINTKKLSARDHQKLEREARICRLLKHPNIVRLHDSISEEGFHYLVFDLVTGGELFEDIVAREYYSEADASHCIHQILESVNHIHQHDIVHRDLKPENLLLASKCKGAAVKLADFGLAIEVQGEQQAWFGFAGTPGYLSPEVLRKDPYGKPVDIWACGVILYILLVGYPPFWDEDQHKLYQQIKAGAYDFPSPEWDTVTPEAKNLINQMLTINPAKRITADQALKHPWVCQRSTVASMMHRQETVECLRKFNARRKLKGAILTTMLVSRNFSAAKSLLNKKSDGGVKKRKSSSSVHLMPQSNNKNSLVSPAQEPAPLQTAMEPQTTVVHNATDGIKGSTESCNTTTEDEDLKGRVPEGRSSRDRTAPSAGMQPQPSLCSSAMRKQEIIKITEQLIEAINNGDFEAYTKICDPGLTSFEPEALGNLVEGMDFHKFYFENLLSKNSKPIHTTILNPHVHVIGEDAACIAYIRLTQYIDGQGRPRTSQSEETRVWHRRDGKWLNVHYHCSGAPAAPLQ
# [4] = biological target: Cyclin-dependent kinase 13 (Homo sapiens) (UniProt Q14004); experiment: Binding affinity to wild-type human partial length CDC2L5 (H675 to S1054 residues) expressed in mammalian expression system assessed as residual binding level at 1 uM by Kinomescan method relative to control
# [5] = biological target: Cyclin-dependent kinase 19 (Homo sapiens) (UniProt Q9BWU1); experiment: Binding affinity to wild-type human partial length CDK11 (M1 to N360 residues) expressed in bacterial expression system assessed as residual binding level at 1 uM by Kinomescan method relative to control; procedure, shortened: as §2
# Sequence of Cyclin-dependent kinase 19 (Homo sapiens) (Q9BWU1 whole entry, the tested form may be a part): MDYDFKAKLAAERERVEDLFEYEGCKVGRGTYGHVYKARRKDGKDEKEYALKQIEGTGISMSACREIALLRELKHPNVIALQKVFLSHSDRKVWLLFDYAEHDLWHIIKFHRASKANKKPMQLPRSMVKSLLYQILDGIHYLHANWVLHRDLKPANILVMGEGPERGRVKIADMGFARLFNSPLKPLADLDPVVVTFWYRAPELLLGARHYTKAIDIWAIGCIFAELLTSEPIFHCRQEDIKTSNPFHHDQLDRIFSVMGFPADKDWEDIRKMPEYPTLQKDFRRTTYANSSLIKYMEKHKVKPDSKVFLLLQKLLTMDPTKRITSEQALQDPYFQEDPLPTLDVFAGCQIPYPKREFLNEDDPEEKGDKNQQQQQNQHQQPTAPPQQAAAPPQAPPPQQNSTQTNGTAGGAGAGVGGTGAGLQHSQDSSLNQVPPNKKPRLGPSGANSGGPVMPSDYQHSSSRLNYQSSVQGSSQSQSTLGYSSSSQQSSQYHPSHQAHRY
# [6] = biological target: Mitogen-activated protein kinase 15 (Homo sapiens) (UniProt Q8TD08); experiment: Binding affinity to wild-type human partial length ERK8 (M1 to P437 residues) expressed in bacterial expression system assessed as residual binding level at 1 uM by Kinomescan method relative to control
# [7] = test system: Receptor-type tyrosine-protein kinase FLT3 (Homo sapiens), P36888 [UNDEFINED MUTATION]; experiment: Binding affinity to human partial length FLT3 ITD/F691L double mutant expressed in bacterial expression system assessed as residual binding level at 1 uM by Kinomescan method relative to control
# Procedure, shortened: (§3)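 KinomeScan active site-directed competition binding panel (468 kinases), compound tested at 1 μM. Result expressed as remaining kinase signal versus DMSO control (percent of control).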
# [8] = biological target: Rhodopsin kinase GRK7 (Homo sapiens) (UniProt Q8WTQ7); experiment: Binding affinity to wild-type human full length GRK7 (M1 to L553 residues) expressed in mammalian expression system assessed as residual binding level at 1 uM by Kinomescan method relative to control; procedure, shortened: as §1
# [9] = biological target: Hormonally up-regulated neu tumor-associated kinase (Homo sapiens) (UniProt P57058); experiment: Binding affinity to wild-type human partial length HUNK (A31 to K354 residues) expressed in bacterial expression system assessed as residual binding level at 1 uM by Kinomescan method relative to control
# [10] = biological target: Mitogen-activated protein kinase 9 (Homo sapiens) (UniProt P45984); experiment: Binding affinity to wild-type human full length JNK2 (M1 to Q382 residues) expressed in mammalian expression system assessed as residual binding level at 1 uM by Kinomescan method relative to control; procedure, shortened: as §2
# Sequence of Mitogen-activated protein kinase 9 (Homo sapiens) (P45984 whole entry, looked up, the tested form may be a part): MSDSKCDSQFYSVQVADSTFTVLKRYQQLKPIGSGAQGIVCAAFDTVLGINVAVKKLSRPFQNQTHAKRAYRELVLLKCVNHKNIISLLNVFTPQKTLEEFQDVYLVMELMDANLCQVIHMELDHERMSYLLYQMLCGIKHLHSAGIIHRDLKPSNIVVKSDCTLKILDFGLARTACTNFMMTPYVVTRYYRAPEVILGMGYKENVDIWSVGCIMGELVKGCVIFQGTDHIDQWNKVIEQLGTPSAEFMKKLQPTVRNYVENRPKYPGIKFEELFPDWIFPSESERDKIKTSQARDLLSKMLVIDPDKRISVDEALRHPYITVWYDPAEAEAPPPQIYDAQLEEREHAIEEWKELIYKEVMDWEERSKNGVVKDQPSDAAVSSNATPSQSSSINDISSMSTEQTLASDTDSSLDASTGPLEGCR
# [11] = test system: Mast/stem cell growth factor receptor Kit (Homo sapiens), P10721 [V559D]; experiment: Binding affinity to human partial length KIT V559D mutant (Y545 to D952 residues) expressed in bacterial expression system assessed as residual binding level at 1 uM by Kinomescan method relative to control; procedure, shortened: as §3
# [12] = biological target: Dual specificity mitogen-activated protein kinase kinase 6 (Homo sapiens) (UniProt P52564); experiment: Binding affinity to wild-type human partial length MEK6 (K36 to D334 residues) expressed in bacterial expression system assessed as residual binding level at 1 uM by Kinomescan method relative to control
# Sequence of Dual specificity mitogen-activated protein kinase kinase 6 (Homo sapiens) (P52564 whole entry, the tested form may be a part): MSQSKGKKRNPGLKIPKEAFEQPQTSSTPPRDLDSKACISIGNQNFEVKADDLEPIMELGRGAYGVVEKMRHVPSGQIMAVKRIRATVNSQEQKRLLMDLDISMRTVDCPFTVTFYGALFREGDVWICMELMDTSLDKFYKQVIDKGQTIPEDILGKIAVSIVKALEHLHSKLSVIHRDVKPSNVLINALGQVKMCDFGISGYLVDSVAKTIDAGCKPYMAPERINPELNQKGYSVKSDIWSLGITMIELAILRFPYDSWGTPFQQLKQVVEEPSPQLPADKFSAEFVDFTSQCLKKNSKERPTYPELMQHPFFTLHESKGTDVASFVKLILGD
# Procedure, shortened: (§4)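 Active-site-directed competition binding panel of 468 kinases (KinomeScan), compound at 1 μM. The read-out is kinase remaining bound, given as a percentage of the DMSO control. […]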
# [13] = biological target: Serine/threonine-protein kinase MRCK alpha (Homo sapiens) (UniProt Q5VT25); experiment: Binding affinity to wild-type human partial length MRCKA (L57 to V418 residues) expressed in bacterial expression system assessed as residual binding level at 1 uM by Kinomescan method relative to control
# Sequence of Serine/threonine-protein kinase MRCK alpha (Homo sapiens) (Q5VT25 whole entry, the tested form may be a part): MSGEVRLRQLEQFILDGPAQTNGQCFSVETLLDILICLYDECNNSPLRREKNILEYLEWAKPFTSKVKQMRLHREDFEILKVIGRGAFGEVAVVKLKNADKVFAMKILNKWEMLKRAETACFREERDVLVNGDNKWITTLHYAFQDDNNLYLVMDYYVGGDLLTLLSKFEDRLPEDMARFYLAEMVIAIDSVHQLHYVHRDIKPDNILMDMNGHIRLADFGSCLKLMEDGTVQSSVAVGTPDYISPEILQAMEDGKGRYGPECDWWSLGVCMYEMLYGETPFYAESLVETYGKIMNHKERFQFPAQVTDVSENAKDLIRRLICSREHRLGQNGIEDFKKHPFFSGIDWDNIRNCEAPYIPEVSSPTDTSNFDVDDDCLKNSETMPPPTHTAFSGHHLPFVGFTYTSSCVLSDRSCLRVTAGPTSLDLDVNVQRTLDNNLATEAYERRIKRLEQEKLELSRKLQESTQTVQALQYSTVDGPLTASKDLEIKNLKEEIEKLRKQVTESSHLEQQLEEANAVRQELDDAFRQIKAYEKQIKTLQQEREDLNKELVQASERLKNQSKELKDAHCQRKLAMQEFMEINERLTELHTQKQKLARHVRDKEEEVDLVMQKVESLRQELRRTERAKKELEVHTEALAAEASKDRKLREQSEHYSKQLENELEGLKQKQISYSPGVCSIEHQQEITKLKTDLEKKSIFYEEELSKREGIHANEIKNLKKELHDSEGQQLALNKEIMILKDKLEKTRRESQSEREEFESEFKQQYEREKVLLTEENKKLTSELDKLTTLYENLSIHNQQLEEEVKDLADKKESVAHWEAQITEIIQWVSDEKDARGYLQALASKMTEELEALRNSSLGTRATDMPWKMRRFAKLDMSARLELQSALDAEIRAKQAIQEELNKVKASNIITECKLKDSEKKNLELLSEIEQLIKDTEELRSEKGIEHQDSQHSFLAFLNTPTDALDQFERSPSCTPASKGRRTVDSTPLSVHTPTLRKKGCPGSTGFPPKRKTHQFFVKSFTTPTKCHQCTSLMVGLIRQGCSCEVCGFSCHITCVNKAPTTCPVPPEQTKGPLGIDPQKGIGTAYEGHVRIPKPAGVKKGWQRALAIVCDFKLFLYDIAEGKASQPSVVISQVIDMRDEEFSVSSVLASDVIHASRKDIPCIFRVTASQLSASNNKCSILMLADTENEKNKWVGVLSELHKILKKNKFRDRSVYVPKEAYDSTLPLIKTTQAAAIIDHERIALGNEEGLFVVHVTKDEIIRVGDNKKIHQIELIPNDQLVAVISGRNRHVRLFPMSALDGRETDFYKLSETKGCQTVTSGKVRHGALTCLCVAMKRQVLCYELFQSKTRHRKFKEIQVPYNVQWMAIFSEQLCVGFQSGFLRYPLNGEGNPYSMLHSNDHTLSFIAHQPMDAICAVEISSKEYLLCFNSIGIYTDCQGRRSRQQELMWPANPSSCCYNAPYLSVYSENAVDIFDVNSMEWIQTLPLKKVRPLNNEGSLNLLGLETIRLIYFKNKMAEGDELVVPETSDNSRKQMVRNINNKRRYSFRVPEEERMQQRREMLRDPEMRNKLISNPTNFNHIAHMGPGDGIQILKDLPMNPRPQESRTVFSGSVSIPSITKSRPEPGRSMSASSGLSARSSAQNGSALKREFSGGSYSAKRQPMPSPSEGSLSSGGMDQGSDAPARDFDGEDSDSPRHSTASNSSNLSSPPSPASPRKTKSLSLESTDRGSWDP
# [14] = biological target: Serine/threonine-protein kinase mTOR (Homo sapiens) (UniProt P42345); experiment: Binding affinity to wild-type human partial length MTOR (L1382 to W2549 residues) expressed in mammalian expression system assessed as residual binding level at 1 uM by Kinomescan method relative to control; procedure, shortened: as §4
# [15] = biological target: Serine/threonine-protein kinase Nek3 (Homo sapiens) (UniProt P51956); experiment: Binding affinity to wild-type human full length NEK3 (M1 to R506 residues) expressed in mammalian expression system assessed as residual binding level at 1 uM by Kinomescan method relative to control; procedure, shortened: as §2
# [16] = biological target: 3-phosphoinositide-dependent protein kinase 1 (Homo sapiens) (UniProt O15530); experiment: Binding affinity to wild-type human full length PDPK1 (M1 to Q556 residues) expressed in bacterial expression system assessed as residual binding level at 1 uM by Kinomescan method relative to control; procedure, shortened: as §2
# Sequence of 3-phosphoinositide-dependent protein kinase 1 (Homo sapiens) (O15530 whole entry, the tested form may be a part, canonical isoform): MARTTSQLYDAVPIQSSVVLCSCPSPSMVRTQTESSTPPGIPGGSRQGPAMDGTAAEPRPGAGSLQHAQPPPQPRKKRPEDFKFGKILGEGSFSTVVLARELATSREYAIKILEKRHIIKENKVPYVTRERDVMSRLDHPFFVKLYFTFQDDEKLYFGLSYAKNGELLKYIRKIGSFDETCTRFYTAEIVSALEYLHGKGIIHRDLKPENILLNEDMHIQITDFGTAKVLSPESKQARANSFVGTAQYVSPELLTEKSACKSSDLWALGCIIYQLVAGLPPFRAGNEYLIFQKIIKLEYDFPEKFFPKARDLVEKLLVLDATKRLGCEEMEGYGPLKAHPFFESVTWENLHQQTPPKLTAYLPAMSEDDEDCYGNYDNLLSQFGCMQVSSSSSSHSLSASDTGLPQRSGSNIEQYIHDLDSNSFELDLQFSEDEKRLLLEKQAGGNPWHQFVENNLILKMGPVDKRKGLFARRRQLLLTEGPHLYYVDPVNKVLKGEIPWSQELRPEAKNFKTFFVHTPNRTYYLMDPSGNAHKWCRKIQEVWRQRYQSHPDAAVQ
# [17] = biological target: Phosphatidylinositol 4,5-bisphosphate 3-kinase catalytic subunit beta isoform (Homo sapiens) (UniProt P42338); experiment: Binding affinity to wild-type human partial length PIK3CB (P118 to S1070 residues) expressed in mammalian expression system assessed as residual binding level at 1 uM by Kinomescan method relative to control
# [18] = biological target: Serine/threonine-protein kinase pim-3 (Homo sapiens) (UniProt Q86V86); experiment: Binding affinity to wild-type human partial length PIM3 (G16 to A317 residues) expressed in bacterial expression system assessed as residual binding level at 1 uM by Kinomescan method relative to control
# [19] = biological target: Serine/threonine-protein kinase SBK1 (Homo sapiens) (UniProt Q52WX2); experiment: Binding affinity to wild-type human partial length SBK1 (P23 to P348 residues) expressed in mammalian expression system assessed as residual binding level at 1 uM by Kinomescan method relative to control
# [20] = biological target: Serine/threonine-protein kinase TAO1 (Homo sapiens) (UniProt Q7L7X3); experiment: Binding affinity to wild-type human partial length TAOK1 (M1 to A320 residues) expressed in mammalian expression system assessed as residual binding level at 1 uM by Kinomescan method relative to control
# [21] = biological target: TGF-beta receptor type-2 (Homo sapiens) (UniProt P37173); experiment: Binding affinity to wild-type human partial length TGFBR2 (I218 to K567 residues) expressed in bacterial expression system assessed as residual binding level at 1 uM by Kinomescan method relative to control
# Sequence of TGF-beta receptor type-2 (Homo sapiens) (P37173 whole entry, the tested form may be a part): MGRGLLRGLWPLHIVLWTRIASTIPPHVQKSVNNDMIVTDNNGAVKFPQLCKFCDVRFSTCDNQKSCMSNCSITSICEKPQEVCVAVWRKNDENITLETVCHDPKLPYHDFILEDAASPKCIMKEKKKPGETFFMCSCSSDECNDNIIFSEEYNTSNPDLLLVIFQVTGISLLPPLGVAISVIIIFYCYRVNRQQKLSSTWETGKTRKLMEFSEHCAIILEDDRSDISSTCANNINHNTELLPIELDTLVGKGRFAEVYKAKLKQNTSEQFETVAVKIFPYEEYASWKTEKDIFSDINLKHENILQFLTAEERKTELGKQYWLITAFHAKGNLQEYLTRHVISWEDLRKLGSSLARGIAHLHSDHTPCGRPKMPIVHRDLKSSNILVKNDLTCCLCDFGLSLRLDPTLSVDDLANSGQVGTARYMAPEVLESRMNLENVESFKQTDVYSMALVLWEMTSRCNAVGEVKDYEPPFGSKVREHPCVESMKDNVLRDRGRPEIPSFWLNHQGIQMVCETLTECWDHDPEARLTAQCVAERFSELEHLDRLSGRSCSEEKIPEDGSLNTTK
compound,measurement,setting,value
C=CC(=O)Nc1ccccc1Nc1nc(Nc2ccc(N3CCN(C)CC3)cc2)ncc1C(=O)Nc1c(C)cccc1Cl,Activity,[1],0.8%
same,Activity,[2],88%
same,Activity,[3],100%
same,Activity,[4],92%
same,Activity,[5],96%
same,Activity,[6],100%
same,Activity,[7],85%
same,Activity,[8],100%
same,Activity,[9],100%
same,Activity,[10],94%
same,Activity,[11],21%
same,Activity,[12],99%
same,Activity,[13],100%
same,Activity,[14],98%
same,Activity,[15],88%
same,Activity,[16],93%
same,Activity,[17],100%
same,Activity,[18],100%
same,Activity,[19],100%
same,Activity,[20],100%
same,Activity,[21],100%
